Experimental data from article PMC7684765 (Journal of medicinal chemistry, 2020).
“Also recorded” adds a separate entry of the source. Like-named read-outs stand apart in the source and are kept apart here.

How the values were obtained:
HT-22 neuronal cells = test: HT-22 cell toxicity study; format: cell-based; settings: up to 50 μM
Procedure, shortened: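 HT-22 neuronal cells were grown in high-glucose DMEM with 10% FBS and 1% antibiotic-antimycotic at 37 °C and 5% CO2. Cells were seeded at 2000 per well. After 12 h, serially diluted test compound was added for 48 h. […] Readings were background-subtracted and normalized to control wells.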

[1] = tested on: 6 Hz mouse seizure model at 22 mA; test: 6 Hz 22 mA mouse seizure model; format: in vivo; settings: up to 400 mg/kg
PAINS exclusion assay = format: physicochemical; settings: up to 24 h
[2] = tested on: ATP levels in HT-22 cells; settings: 5 μM; cited from earlier work
zebrafish = settings: cited from earlier work
[3] = tested on: 6 Hz 44 mA mouse seizure model; settings: cited from earlier work
[4] = tested on: 6 Hz 32 mA mouse seizure model; test: 6 Hz 32 mA mouse seizure test; format: in vivo; settings: ip
[5] = tested on: 6 Hz 44 mA mouse seizure model; test: 6 Hz 44 mA mouse seizure test; format: in vivo; settings: ip, 400 mg/kg
MES-induced seizures = test: Maximal electroshock; format: in vivo; settings: MES model, mouse, ip, 350 mg/kg
Procedure, shortened: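 Male CF-1 mice, 8 per group per dose, received test compound ip as a suspension in 0.5% HPMC, 1 h before stimulation. Tetracaine (0.5%) in electrolyte was applied to the eyes. A 60 Hz, 50 mA alternating current was delivered through corneal electrodes […]. Animals without hindlimb tonic extension were scored protected. Results are given as N/F, and ED50 was calculated by probit analysis.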

s.c. PTZ mouse model = test: Subcutaneous pentylenetetrazole; format: in vivo; settings: ip, 450 mg/kg, 1 h
Procedure, shortened: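 Test compound was suspended in 0.5% HPMC and given ip to male CF-1 mice, 8 per group per dose. One hour later, 85 mg/kg PTZ was injected subcutaneously into the midline of the neck. Mice showing no spasms or twitching were scored protected.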

[6] = tested on: motor impairment (mouse rotarod assay); test: Behavioral toxicity in mice; format: in vivo; settings: acute (~1h) observation period, dose up to 800 mg/kg
Pharmacokinetics in mice = format: in vivo; settings: Mus musculus, read-out: free EC50 in mice
[7] = tested on: recurrent epileptiform discharges (REDs) in brain slices from the kainite-induced status epilepticus model; test: Spontaneous recurrent epileptiform discharges; settings: brain slices in vitro
[8] = Lethality and other treatment effects in mice seizure models; format: in vivo; settings: CF-1, mouse, in vivo, intraperitoneal
mice = test: as above; format: in vivo; settings: mice
[9] = tested on: PTZ-induced seizures in zebrafish larvae; settings: 20 μM; cited from earlier work
[10] = tested on: 6 Hz 32 mA mouse seizure model; settings: 6 Hz 32 mA mouse model, at 15 min; cited from earlier work
[11] = two hours; cited from earlier work

**Q.** For `O=C1C=C(NCCC2CCC2)C(=O)c2ccccc21` [3l, 2-((2-cyclobutylethyl)amino)naphthalene-1,4-dione], which “toxicity in HT-22 cells (in words)” value (HT-22 neuronal cells) is on record?
**A.** Its value is “do not display obvious toxicity”.

**Q.** And the seizure protection [1]?
**A.** The seizure protection was “without full seizure protection”.

**Q.** For `CC1=CC(=O)c2ccccc2C1=O` [VK3], which “reaction with 2-mercaptoethanol (Michael reaction)” value (PAINS exclusion assay) is on record?
**A.** The value was “rapidly reacts”.

**Q.** What about the “effect on ATP levels” value [2] of the same molecule?
**A.** The value was “can increase ATP levels”.

**Q.** And the lethal dose (zebrafish)?
**A.** Its lethal dose is 7 µM.

**Q.** With `CC[C@@H](C(N)=O)N1CCCC1=O` [Levetiracetam] as the molecule, how does the “6 Hz 44 mA ED50” value ([3]; 6 Hz 44 mA seizure model) read?
**A.** Its value is “over 1000 mg/kg”.

**Q.** Which results are given for `CC(C)CCNC1=CC(=O)c2ccccc2C1=O` [3d, 2-(isopentylamino)naphthalene-1,4-dione]?
**A.** toxicity in HT-22 cells (in words) (HT-22 neuronal cells): do not display obvious toxicity; also recorded: does not show obvious toxicity; seizure protection ([4]; 400 mg/kg): full protection; ED50 value (EC50) ([4]; time of test 1 h): 152.7 mg/kg; seizure protection [5]: full protection; seizure protection (MES-induced seizures): full protection; animals protected (s.c. PTZ mouse model): 6 out of 8; motor impairment (mouse rotarod assay) [6]: does not show signs of major motor impairment; EC50 (Pharmacokinetics in mice): ~123 nM; reaction with 2-mercaptoethanol (Michael reaction) (PAINS exclusion assay): does not react; effect on spontaneous REDs [7]: does not attenuate; LD50 at 24 h [8]: > 800 mg/kg; doses lethal in some animals (mice; after electric stimulation, after 24h (data not shown)): greater than 500 mg/kg; other effects of treatment observed (mice; at time of treatment and ~1 h observation period (data not shown)): writhing (abdominal constriction); also recorded: discolored urine and lethargy

**Q.** Which anti-seizure activity [9] does the source give for `C#CCNC1=CC(=O)c2ccccc2C1=O` [2h] here?
**A.** The anti-seizure activity was “clear anti-seizure activity”.

**Q.** What about the seizure protection [10] of the same molecule?
**A.** Its seizure protection is “full protection”.

**Q.** And the seizure protection ([3]; 6 Hz 44 mA mouse model)?
**A.** Its seizure protection is “no longer protective; also recorded: did not show any protection”.

**Q.** And the “effect on ATP levels” value [2]?
**A.** Its value is “can increase ATP levels”.

**Q.** What about the “stability in mouse serum” value [11] of the same molecule?
**A.** The value was “no catabolic conversion”.

**Q.** And the toxicity (zebrafish; 20 μM)?
**A.** The toxicity was “no observable toxicity”.
